Assay results of several laboratories.
Compare with care: the assays were run in different laboratories.
Target: Mitogen-activated protein kinase 8 (MAPK8, Homo sapiens, UniProt P45983)

Structure (SMILES)	test	conditions	remaining binding
N[C@@H]1CCN(c2nccc(-c3cnn4ncccc34)n2)C1	binding	1 µM	27%
Cc1c[nH]c2nccc(Oc3c(F)cc(Nc4cc(Cl)nc(N)n4)cc3F)c12	cell-free assay, competition with immobilised ligand	0.1 µM	80%
CCN1CCN(Cc2ccc(C(=O)Nc3ccc(C)c(Oc4ccc5c(c4)CC(=O)N5)c3)cc2C(F)(F)F)CC1	binding, competition with immobilised ligand	1 µM	82%
C[C@@H]1CN(c2ccc3ncc(-c4ccc5[nH]nc(C6CC6)c5c4)n3n2)C[C@H](C)O1	binding, competition with immobilised ligand	0.5 µM	54%
C[C@H](NC(=O)c1cnc2n1[C@](C)(Cc1ccc(C#N)cc1)C(=O)N2c1cc(Cl)c(F)c(Cl)c1)C(=O)NC1(c2ccccn2)CC1	cell-free assay, competition with immobilised ligand	1 µM	81%
N#Cc1ccccc1CSc1nnc2c(n1)[nH]c1ccccc12	binding, competition with immobilised ligand	10 µM	96%
CN(CCCC(F)(F)F)c1nccc(-c2cnn3ncccc23)n1	binding, competition with immobilised ligand	1 µM	100%
COc1cnc(Nc2cccc(S(N)(=O)=O)c2)nc1N1CCN(c2ccccc2)CC1	binding, competition with immobilised ligand	1 µM	87%
C[C@@H]1CCN(c2nccc(-c3cnn4ncccc34)n2)C1	binding, competition with immobilised ligand	1 µM	23%
O=C(c1ccc(Nc2ncc(Cl)c(-c3ccc(Cl)s3)n2)cc1)N1CCC(N2CCCC2)CC1	binding, competition with immobilised ligand	1 µM	0.3%
CC(C)(C)c1ccc(-c2nc(CBr)nn2-c2cccc(O)c2)cc1	cell-free assay, competition with immobilised ligand	10 µM	73%
F[C@@H]1CCN(c2nccc(-c3cnn4ncccc34)n2)C1	binding	1 µM	89%
COc1ncc2cc3ccccc3nc2c1C#N	cell-free assay, competition with immobilised ligand	5 µM	100%
CCC(=O)N[C@@H]1CC[C@H](C(=O)N(C)c2ccc(-c3nc4ccccc4o3)cc2)C1	cell-free assay, competition with immobilised ligand	1 µM	53%
O=C(Nc1c[nH]nc1C(=O)NC1CCNCC1)c1cc(F)cc(F)c1	binding, competition with immobilised ligand	1 µM	65%
Cc1cnc(Nc2ccc(C(=O)N3CCC(N4CCCC4)CC3)cc2)nc1-c1cc2ccccc2s1	binding, competition with immobilised ligand	1 µM	4.5%
COCCOc1nc(-c2ccc(Cl)nc2)nc2c1CN(C(=O)c1ncn3ccccc13)CC2	cell-free assay, competition with immobilised ligand	0.1 µM	100%
CN(C)c1ncc(F)c(-c2cnn3ncccc23)n1	binding, competition with immobilised ligand	1 µM	76%
Nc1c(C(=O)NCc2ccc(C(=O)NCCCC3CCCCC3)cc2)cnn1-c1ccccc1	cell-free assay, competition with immobilised ligand	0.1 µM	100%
CC1CCCN1c1nccc(-c2cnn3ncccc23)n1 (stereo not drawn)	binding, competition with immobilised ligand	1 µM	94%
C[C@H](c1ccc(F)cc1)N(Cc1cccc(C(=O)O)c1)C(=O)c1cnc2ccccc2c1	cell-free assay, competition with immobilised ligand	1 µM	100%
O=C(NCCCN1CCOCC1)c1ccc(Nc2ncc(Cl)c(-c3ccc(Cl)s3)n2)cc1	binding, competition with immobilised ligand	1 µM	2.5%
CN(C)c1nccc(-c2cnn3ncccc23)n1	binding, competition with immobilised ligand	1 µM	100%
O=C(O)c1cc(-c2ccc(C3CCNCC3)cc2)c2ccc(-c3ccc(C(F)(F)F)cc3)cc2c1	cell-free assay, competition with immobilised ligand	1 µM	100%
